Assay results reported in ChEMBL document CHEMBL4414574, “Structure-Based Discovery and Development of a Series of Potent and Selective Bromodomain and Extra-Terminal Protein Inhibitors” (J Med Chem, 2019).
The source made the active and inactive calls. The rule behind the calls is not given here.

Legend:
[1] = target: SWI/SNF-related matrix-associated actin-dependent regulator of chromatin subfamily A member 2 (Homo sapiens) (UniProt P51531); assay: Binding affinity to human partial length SMARCA2 (S1377 to Q1486 residues) expressed in Escherichia coli BL21 cells assessed as residual binding level at 1 uM measured after 1 hr by quantitative PCR based BROMOscan assay relative to control
In short: (§1)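 Bromodomain panel screen (32 bromodomains) run at 1 μM single concentration; primary binding reported as 'Percent Control', lower values meaning stronger interaction.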

[2] = target: Bromodomain testis-specific protein (Homo sapiens) (UniProt Q58F21); assay: Binding affinity to human partial length BRDT bromodomain 1 (N21 to E137 residues) expressed in Escherichia coli BL21 cells assessed as residual binding level at 1 uM measured after 1 hr by quantitative PCR based BROMOscan assay relative to control
In short: (§2)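 A BROMOScan competition-binding panel of 32 bromodomains was run at a single 1 μM compound concentration. Results are primary-screen 'Percent Control', where lower values indicate stronger binding.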

[3] = target: Bromodomain-containing protein 2 (Homo sapiens) (UniProt P25440); assay: Binding affinity to human partial length BRD2 bromodomain 2 isoform 1 (E348 to D455 residues) expressed in Escherichia coli BL21 cells assessed as residual binding level at 1 uM measured after 1 hr by quantitative PCR based BROMOscan assay relative to control; in short: as §2
[4] = target: Bromodomain-containing protein 3 (Homo sapiens) (UniProt Q15059); assay: Binding affinity to human partial length BRD3 bromodomain 2 (G306 to P416 residues) expressed in Escherichia coli BL21 cells assessed as residual binding level at 1 uM measured after 1 hr by quantitative PCR based BROMOscan assay relative to control; in short: as §2
[5] = target: Chromatin remodeling regulator CECR2 (Homo sapiens) (UniProt Q9BXF3); assay: Binding affinity to human partial length CECR2 (P423 to D543 residues) expressed in Escherichia coli BL21 cells assessed as residual binding level at 1 uM measured after 1 hr by quantitative PCR based BROMOscan assay relative to control; in short: as §2
[6] = target: Protein polybromo-1 (Homo sapiens) (UniProt Q86U86); assay: Binding affinity to human partial length PB1 bromodomain 5 (S645 to D766 residues) expressed in Escherichia coli BL21 cells assessed as residual binding level at 1 uM measured after 1 hr by quantitative PCR based BROMOscan assay relative to control; in short: as §1
[7] = target: Peregrin (Homo sapiens) (UniProt P55201); assay: Binding affinity to human partial length BRPF1 (E627 to G740 residues) expressed in Escherichia coli BL21 cells assessed as residual binding level at 1 uM measured after 1 hr by quantitative PCR based BROMOscan assay relative to control; in short: as §2
[8] = target: Bromodomain-containing protein 4 (Homo sapiens, UniProt O60885); assay: Inhibition of BRD4 bromodomain 1 (unknown origin)
In short: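 BRD4 BD1 (His6-tagged, E. coli BL21(DE3)-expressed, Ni-NTA purified) at 10 nM with 5 nM FITC-labelled (+)-JQ1 tracer; 50 mM HEPES pH 7.4, 150 mM NaCl, 0.5 mM CHAPS, DMSO 2‰ final; graded inhibitor; 4 h dark equilibration at room temperature; fluorescence anisotropy read (ex 485/em 530 nm). IC50 from two independent experiments in duplicate, mean ± SEM.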

[9] = target: Proto-oncogene tyrosine-protein kinase Src (Homo sapiens) (UniProt P12931); assay: Inhibition of Src (unknown origin) at 10 uM using poly (Glu, Tyr) 4:1 as substrate after 60 mins by ELISA
[10] = target: Insulin-like growth factor 1 receptor (Homo sapiens) (UniProt P08069); assay: Inhibition of IGF1R (unknown origin) at 10 uM using poly (Glu, Tyr) 4:1 as substrate after 60 mins by ELISA
[11] = test system: Hep 3B2; assay: Antiproliferative activity against human Hep3B cells after 72 hrs by CCK8 or SRB assay; format: functional, cell-based
[12] = test system: HT-29; assay: Antiproliferative activity against human HT-29 cells after 72 hrs by CCK8 or SRB assay; format: functional, cell-based
[13] = test system: BT-549; assay: Antiproliferative activity against human BT549 cells after 72 hrs by CCK8 or SRB assay; format: functional, cell-based
[14] = test system: SK-OV-3; assay: Antiproliferative activity against human SKOV3 cells after 72 hrs by CCK8 or SRB assay; format: functional, cell-based
[15] = test system: MV4-11; assay: Induction of apoptosis in human MV4-11 cells assessed as induction of PARP cleavage at 10 to 1000 nM after 24 hrs by Western blot analysis; format: functional, cell-based
In short: (§3)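 MV4-11 cells exposed to compound at the indicated doses for 24 h; lysates probed by Western blotting for the target protein, with GAPDH as loading control.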

[16] = test system: MV4-11; assay: Induction of apoptosis in human MV4-11 cells assessed as reduction in BCL-2 level after 24 hrs by Western blot analysis; format: functional, cell-based; in short: as §3
[17] = test system: RKO; assay: Induction of cell cycle arrest in human RKO cells assessed as increase in accumulation at G1 phase at 100 nM after 24 hrs by propidium iodide staining based flow cytometric analysis; format: functional
[18] = Tmax in rat plasma at 50 mg/kg, po; format: ADME, organism-based
In short: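 Rats dosed orally at 50 mg/kg in 1% DMSO/0.5% HPMC; drug measured in plasma and brain.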

[19] = AUC (0 to t) in ICR mouse plasma at 100 mg/kg, po administered via gavage measured after 0.25 to 24 hrs by UPLC/MS analysis; format: ADME, organism-based; parameters: time upper 24 hr, dose 100 mg/kg, time lower 0.25 hr, route oral
In short: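 Male ICR mice were dosed orally in 1% DMSO/0.5% HPMC vehicle. Plasma (and brain, where stated) concentrations gave Tmax, Cmax, T1/2, AUC0-t and AUC0-inf.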

[20] = AUC (0 to t) in rat plasma at 3 mg/kg, iv; format: ADME, organism-based
In short: (§4)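 Compound was given orally or intravenously in 1% DMSO/0.5% HPMC vehicle. Concentrations in plasma, or in brain where stated, gave Tmax, Cmax, T1/2, AUC0-t and AUC0-inf.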

[21] = AUC (0 to t) in dog plasma at 3 mg/kg, po; format: ADME, organism-based, Canis lupus familiaris; in short: as §4
[22] = Half life in ICR mouse brain at 50 mg/kg, po administered via gavage measured after 0.25 to 24 hrs by UPLC/MS analysis; format: ADME, organism-based
In short: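 Male ICR mice dosed orally in 1% DMSO/0.5% HPMC vehicle; plasma or brain drug levels used to derive Tmax, Cmax, AUC0-t, AUC0-inf and T1/2.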

[23] = Half life in rat brain at 50 mg/kg, po; format: ADME, organism-based
[24] = Half life in dog plasma at 3 mg/kg, po; format: ADME, organism-based, Canis lupus familiaris
[25] = Half life in dog plasma at 1 mg/kg, iv; format: ADME, organism-based, Canis lupus familiaris
[26] = Bioavailability in dog at 1 mg/kg, iv; format: ADME, organism-based, Canis lupus familiaris; conditions: in vivo
[27] = Toxicity in Balb/c nude mouse xenografted with human MV4-11 cells assessed as effect on mouse survival at 10 to 50 mg/kg, administered once daily; format: organism-based; conditions: in vivo

Protein polybromo-1 (Homo sapiens), sequence (Q86U86 whole entry, the tested form may be a part): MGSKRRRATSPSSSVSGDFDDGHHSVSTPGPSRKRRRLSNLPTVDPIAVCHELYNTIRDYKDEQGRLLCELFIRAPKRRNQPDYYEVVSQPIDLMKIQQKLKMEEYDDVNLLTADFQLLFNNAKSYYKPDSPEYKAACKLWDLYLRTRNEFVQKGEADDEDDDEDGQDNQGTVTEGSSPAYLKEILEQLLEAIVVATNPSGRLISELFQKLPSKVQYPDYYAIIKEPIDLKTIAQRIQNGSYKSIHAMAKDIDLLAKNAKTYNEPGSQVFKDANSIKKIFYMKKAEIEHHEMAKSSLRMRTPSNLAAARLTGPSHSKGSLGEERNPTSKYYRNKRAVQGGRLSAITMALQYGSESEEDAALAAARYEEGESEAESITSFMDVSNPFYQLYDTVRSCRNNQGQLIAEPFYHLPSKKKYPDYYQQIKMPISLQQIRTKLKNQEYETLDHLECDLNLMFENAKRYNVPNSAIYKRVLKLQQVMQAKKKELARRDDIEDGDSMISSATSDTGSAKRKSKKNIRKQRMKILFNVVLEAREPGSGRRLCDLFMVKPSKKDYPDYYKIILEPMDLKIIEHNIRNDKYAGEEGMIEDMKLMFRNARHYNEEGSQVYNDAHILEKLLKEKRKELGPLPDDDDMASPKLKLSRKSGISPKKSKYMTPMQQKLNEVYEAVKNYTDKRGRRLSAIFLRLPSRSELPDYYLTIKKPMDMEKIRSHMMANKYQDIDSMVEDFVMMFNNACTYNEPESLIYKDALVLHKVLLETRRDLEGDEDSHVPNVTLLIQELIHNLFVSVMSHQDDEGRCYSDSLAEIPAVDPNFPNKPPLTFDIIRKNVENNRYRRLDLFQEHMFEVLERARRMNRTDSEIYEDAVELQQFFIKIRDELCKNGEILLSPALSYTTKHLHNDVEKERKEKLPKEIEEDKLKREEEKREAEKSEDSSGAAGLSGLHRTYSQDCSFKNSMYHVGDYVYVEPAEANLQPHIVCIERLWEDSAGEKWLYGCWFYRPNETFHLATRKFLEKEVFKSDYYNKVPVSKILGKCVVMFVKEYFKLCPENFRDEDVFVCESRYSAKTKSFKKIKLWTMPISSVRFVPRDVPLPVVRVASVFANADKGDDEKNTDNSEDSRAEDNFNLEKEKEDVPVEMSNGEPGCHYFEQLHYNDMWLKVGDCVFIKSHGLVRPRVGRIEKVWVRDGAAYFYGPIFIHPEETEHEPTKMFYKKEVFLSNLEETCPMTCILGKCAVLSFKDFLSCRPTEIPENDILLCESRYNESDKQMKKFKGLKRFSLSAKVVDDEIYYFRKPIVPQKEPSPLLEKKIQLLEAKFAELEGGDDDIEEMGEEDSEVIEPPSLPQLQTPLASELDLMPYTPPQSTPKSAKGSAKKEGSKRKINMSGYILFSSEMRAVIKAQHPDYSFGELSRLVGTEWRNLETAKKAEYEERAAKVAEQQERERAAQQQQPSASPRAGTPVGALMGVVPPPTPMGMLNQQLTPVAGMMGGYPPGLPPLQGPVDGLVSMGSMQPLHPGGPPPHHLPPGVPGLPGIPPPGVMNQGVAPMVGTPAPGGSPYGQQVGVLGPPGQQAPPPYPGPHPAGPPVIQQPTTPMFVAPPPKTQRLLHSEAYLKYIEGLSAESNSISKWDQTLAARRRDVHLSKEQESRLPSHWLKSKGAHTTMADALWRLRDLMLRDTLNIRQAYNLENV
Bromodomain-containing protein 2 (Homo sapiens), sequence (P25440 whole entry, looked up, the tested form may be a part, canonical isoform): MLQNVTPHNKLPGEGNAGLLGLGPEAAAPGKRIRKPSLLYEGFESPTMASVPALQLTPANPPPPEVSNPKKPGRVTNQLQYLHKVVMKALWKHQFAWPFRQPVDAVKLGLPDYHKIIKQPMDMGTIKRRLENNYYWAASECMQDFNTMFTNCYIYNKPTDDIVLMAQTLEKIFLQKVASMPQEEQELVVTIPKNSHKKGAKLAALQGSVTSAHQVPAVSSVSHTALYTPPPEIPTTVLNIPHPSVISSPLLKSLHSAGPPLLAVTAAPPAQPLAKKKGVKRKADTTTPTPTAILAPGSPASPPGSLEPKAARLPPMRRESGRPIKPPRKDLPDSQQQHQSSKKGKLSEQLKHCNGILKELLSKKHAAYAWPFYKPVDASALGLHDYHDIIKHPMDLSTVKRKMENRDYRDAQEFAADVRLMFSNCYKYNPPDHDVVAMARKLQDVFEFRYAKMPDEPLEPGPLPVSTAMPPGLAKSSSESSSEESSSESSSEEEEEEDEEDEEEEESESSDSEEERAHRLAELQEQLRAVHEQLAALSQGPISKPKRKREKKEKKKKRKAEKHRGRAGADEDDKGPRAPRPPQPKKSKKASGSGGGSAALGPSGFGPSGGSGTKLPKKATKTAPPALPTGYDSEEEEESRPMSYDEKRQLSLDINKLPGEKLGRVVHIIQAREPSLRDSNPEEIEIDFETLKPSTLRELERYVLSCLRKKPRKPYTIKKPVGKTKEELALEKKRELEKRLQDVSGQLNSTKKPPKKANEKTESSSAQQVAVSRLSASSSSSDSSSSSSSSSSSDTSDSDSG
Proto-oncogene tyrosine-protein kinase Src (Homo sapiens), sequence (P12931 2-536 limits assumed): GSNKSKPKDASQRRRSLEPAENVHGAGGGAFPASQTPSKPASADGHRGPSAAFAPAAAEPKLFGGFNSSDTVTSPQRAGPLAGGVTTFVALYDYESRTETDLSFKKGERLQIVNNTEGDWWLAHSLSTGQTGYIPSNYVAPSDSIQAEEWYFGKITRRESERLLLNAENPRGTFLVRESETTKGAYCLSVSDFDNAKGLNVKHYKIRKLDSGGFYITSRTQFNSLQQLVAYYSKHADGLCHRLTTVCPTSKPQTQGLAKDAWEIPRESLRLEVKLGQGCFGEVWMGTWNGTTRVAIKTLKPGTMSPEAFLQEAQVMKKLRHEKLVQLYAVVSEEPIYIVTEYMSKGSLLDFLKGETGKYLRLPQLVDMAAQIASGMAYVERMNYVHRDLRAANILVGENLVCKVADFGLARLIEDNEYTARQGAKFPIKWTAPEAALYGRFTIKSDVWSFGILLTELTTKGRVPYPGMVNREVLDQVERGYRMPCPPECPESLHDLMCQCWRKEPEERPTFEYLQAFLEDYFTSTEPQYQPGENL
SWI/SNF-related matrix-associated actin-dependent regulator of chromatin subfamily A member 2 (Homo sapiens), sequence (P51531 whole entry, the tested form may be a part): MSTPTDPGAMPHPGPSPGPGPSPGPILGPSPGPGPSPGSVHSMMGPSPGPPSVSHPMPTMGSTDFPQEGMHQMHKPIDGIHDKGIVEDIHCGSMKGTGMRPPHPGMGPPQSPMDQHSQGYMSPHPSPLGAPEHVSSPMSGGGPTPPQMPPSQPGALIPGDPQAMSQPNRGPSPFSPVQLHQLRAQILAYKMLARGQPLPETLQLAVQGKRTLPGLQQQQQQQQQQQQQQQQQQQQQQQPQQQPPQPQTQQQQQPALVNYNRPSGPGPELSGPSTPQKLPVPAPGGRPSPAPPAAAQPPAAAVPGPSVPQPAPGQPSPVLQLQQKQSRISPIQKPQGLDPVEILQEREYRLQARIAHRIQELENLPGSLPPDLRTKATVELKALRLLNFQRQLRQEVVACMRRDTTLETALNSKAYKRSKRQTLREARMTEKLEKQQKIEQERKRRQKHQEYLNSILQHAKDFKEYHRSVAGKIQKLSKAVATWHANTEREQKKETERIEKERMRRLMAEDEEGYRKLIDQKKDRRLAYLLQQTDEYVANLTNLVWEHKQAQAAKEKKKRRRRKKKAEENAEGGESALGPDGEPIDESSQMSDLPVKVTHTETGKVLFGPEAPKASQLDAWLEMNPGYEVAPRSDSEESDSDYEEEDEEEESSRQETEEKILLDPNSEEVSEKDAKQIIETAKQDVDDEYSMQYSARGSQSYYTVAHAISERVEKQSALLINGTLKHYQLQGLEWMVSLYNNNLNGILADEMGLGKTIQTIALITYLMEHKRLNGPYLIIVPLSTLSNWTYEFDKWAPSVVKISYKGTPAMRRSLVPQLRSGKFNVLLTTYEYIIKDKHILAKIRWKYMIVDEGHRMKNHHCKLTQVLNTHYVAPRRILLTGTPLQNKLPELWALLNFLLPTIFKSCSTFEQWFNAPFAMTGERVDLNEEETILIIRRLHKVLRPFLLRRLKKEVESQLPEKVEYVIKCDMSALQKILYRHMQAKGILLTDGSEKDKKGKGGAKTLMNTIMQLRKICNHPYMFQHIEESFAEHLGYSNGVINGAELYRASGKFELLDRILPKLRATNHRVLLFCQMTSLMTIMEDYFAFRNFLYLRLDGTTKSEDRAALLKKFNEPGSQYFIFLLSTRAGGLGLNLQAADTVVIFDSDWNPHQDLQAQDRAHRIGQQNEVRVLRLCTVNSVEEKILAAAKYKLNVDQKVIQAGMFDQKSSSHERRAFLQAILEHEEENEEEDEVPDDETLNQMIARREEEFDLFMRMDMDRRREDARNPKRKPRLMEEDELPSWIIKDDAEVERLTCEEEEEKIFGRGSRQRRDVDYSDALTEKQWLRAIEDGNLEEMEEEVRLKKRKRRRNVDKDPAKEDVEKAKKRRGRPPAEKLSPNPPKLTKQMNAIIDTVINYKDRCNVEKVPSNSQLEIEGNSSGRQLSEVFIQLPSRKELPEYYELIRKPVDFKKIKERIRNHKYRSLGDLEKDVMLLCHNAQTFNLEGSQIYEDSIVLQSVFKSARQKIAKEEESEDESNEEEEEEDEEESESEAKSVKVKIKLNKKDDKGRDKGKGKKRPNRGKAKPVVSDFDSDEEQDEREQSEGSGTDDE

Cc1ccc(-n2nc(C(=O)N3C[C@@H](C)N[C@@H](C)C3)nc2-c2ccc3c(c2)N(C2CCCC2)[C@H](C)C(=O)N3C)cc1
Activity [1]: 70 to 100%
Activity [2]: < 5%
Activity [3]: < 5%
Activity [4]: < 5%
Activity [5]: 70 to 100%
Activity [6]: 70 to 100%
Activity [7]: 70 to 100%
inhibition [8]: Active
inhibition [9]: Active
inhibition [10]: Active
Activity [11]: Active
Activity [12]: Active
Activity [13]: Active
Activity [14]: Active
Activity [15]: Active
Activity [16]: Dose-dependent effect
Activity [17]: Active
Tmax [18]: 0.4 h
AUC(0-t) [19]: 80600 ng·h/mL
AUC(0-t) [20]: 2010 ng·h/mL
AUC(0-t) [21]: 747 ng·h/mL
half-life [22]: 3 h
half-life [23]: 9.3 h
half-life [24]: 6.6 h
half-life [25]: 9.4 h
bioavailability [26]: 34.3%
Activity [27]: Non-Toxic
